Laboratory results taken from ChEMBL document CHEMBL2311393 (Bioorg Med Chem Lett, 2013).
pIC50: −log10 of the molar value. Activity calls are given as the source filed them. The calls are words filed in the database; no cut-off is given here.

Tests used:
[1] = tested on: MCF7; assay: Antiproliferative activity against human MCF7 cells; assay type: functional, cell-based
In short: (§1)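 Growth inhibition in SKBr3 (ER-negative, Her2-overexpressing) and MCF-7 (ER-positive) breast cancer cells, run per an earlier published protocol. Values are mean ± standard deviation of at least two separate experiments, each in triplicate.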

[2] = tested on: SK-BR-3; assay: Antiproliferative activity against human SKBR3 cells; assay type: functional, cell-based; in short: as §1
[3] = molecular target: T1, Heat shock protein HSP90 (Homo sapiens) (UniProt P07900+P08238); assay: Inhibition of Hsp90 in human MCF7 cells assessed as degradation of client protein Akt after 24 hrs by Western blot analysis; assay type: cell-based
In short: (§2)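 MCF-7 cells were treated with the compound across a concentration series. Cell lysates were then probed by western blot for the Hsp90 client proteins Raf and Akt, for Hsp90 itself, and for actin as a non-Hsp90-dependent control protein.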

[4] = molecular target: T1, Heat shock protein HSP90 (Homo sapiens); assay: Inhibition of Hsp90 in human MCF7 cells assessed as degradation of client protein Raf after 24 hrs by Western blot analysis; assay type: cell-based; in short: as §2
[5] = tested on: MCF7; assay: Effect on Hsp90 protein level in human MCF7 cells at 0.1 to 2.5 uM after 24 hrs by Western blot analysis; assay type: functional, cell-based; in short: as §2

Row | Compound | pIC50 [1] | pIC50 [2] | inhibition [3] | inhibition [4] | Activity [5]
1 | CC(C)=CCc1cc(C(=O)Nc2cc3ccc(OCCCN(C)C(C)C)c(C)c3oc2=O)ccc1O | 5.98 | 6.24 | – | – | –
2 | CCN(C)CCCOc1ccc2cc(NC(=O)c3ccc(O)c(CC=C(C)C)c3)c(=O)oc2c1C | 5.66 | 6.14 | – | – | –
3 | CC(C)=CCc1cc(C(=O)Nc2cc3ccc(OCCCNc4ccccc4)c(C)c3oc2=O)ccc1O | < 4.30 | < 4.30 | – | – | –
4 | CCNCCCOc1ccc2cc(NC(=O)c3ccc(O)c(CC=C(C)C)c3)c(=O)oc2c1C | 6.01 | 6.14 | – | – | –
5 | CCCN(CCC)CCCOc1ccc2cc(NC(=O)c3ccc(O)c(CC=C(C)C)c3)c(=O)oc2c1C | < 4.30 | < 4.30 | – | – | –
6 | CC(C)=CCc1cc(C(=O)Nc2cc3ccc(OCCCNC(C)(C)C)c(C)c3oc2=O)ccc1O | 6.02 | 6.18 | – | – | –
7 | CC(C)=CCc1cc(C(=O)Nc2cc3ccc(OCCCN(C)Cc4ccccc4)c(C)c3oc2=O)ccc1O | 4.94 | 4.97 | – | – | –
8 | CC(C)=CCc1cc(C(=O)Nc2cc3ccc(OCCCN4CCCC4)c(C)c3oc2=O)ccc1O | 6.00 | 6.14 | – | – | –
9 | CC(C)=CCc1cc(C(=O)Nc2cc3ccc(OCCCNC4CCCCC4)c(C)c3oc2=O)ccc1O | 5.97 | 6.18 | – | – | –
10 | CC(C)=CCc1cc(C(=O)Nc2cc3ccc(OCCCN(C(C)C)C(C)C)c(C)c3oc2=O)ccc1O | 5.88 | 5.80 | – | – | –
11 | CC(C)=CCc1cc(C(=O)Nc2cc3ccc(OCCCN(C)C(C)(C)C)c(C)c3oc2=O)ccc1O | 5.94 | 6.06 | – | – | –
12 | CC(C)=CCc1cc(C(=O)Nc2cc3ccc(OCC4CCCNC4)c(C)c3oc2=O)ccc1O (stereo not given) | 6.10 | 6.22 | – | – | –
13 | CC(C)=CCc1cc(C(=O)Nc2cc3ccc(OCCC4CCCCN4)c(C)c3oc2=O)ccc1O (stereo not given) | 6.15 | 6.19 | – | – | –
14 | CC(C)=CCc1cc(C(=O)Nc2cc3ccc(OCCCNC(C)C)c(C)c3oc2=O)ccc1O | 6.13 | 6.12 | – | – | –
15 | CC(C)=CCc1cc(C(=O)Nc2cc3ccc(OCCCNCCO)c(C)c3oc2=O)ccc1O | 5.81 | 6.21 | – | – | –
16 | CC(C)=CCc1cc(C(=O)Nc2cc3ccc(OCCCN4CCNCC4)c(C)c3oc2=O)ccc1O | 6.03 | 6.09 | – | – | –
17 | CC(C)=CCc1cc(C(=O)Nc2cc3ccc(OCCCN[C@@H]4C[C@H]5CC[C@@H]4C5)c(C)c3oc2=O)ccc1O | 5.99 | 6.11 | – | – | –
18 | CC(C)=CCc1cc(C(=O)Nc2cc3ccc(OCC4CCN(C)C4)c(C)c3oc2=O)ccc1O (stereo not given) | 5.81 | 6.04 | – | – | –
19 | CCN(CC)CCCOc1ccc2cc(NC(=O)c3ccc(O)c(CC=C(C)C)c3)c(=O)oc2c1C | 5.19 | 5.31 | – | – | –
20 | CC(=O)Oc1ccc(C(=O)Nc2cc3ccc(OCCC4CCCCN4)c(C)c3oc2=O)cc1CC=C(C)C (stereo not given) | 6.15 | 6.19 | – | – | –

Row | Compound | pIC50 [1] | pIC50 [2] | inhibition [3] | inhibition [4] | Activity [5]
21 | CC(C)=CCc1cc(C(=O)Nc2cc3ccc(OCCCNCC(C)C)c(C)c3oc2=O)ccc1O | 5.88 | 5.99 | – | – | –
22 | CC(=O)Oc1ccc(C(=O)Nc2cc3ccc(OCC4CCCN(C)C4)c(C)c3oc2=O)cc1CC=C(C)C (stereo not given) | 5.78 | 6.13 | – | – | –
23 | CO[C@@H]1[C@@H](O)[C@@H](O)[C@H](Oc2ccc3cc(NC(=O)c4ccc(O)c(CC=C(C)C)c4)c(=O)oc3c2C)OC1(C)C | – | 5.00 | – | – | –
24 | COC(=O)CNCCCOc1ccc2cc(NC(=O)c3ccc(O)c(CC=C(C)C)c3)c(=O)oc2c1C | 5.55 | 5.97 | – | – | –
25 | CC(C)=CCc1cc(C(=O)Nc2cc3ccc(OCCCN4CCCCC4)c(C)c3oc2=O)ccc1O | < 4.30 | < 4.30 | – | – | –
26 | CC(C)=CCc1cc(C(=O)Nc2cc3ccc(OCCCNC45CC6CC(CC(C6)C4)C5)c(C)c3oc2=O)ccc1O | 6.49 | 6.51 | Dose-dependent effect | Dose-dependent effect | inactive
27 | CC(C)=CCc1cc(C(=O)Nc2cc3ccc(OCCCNCc4ccccc4)c(C)c3oc2=O)ccc1O | 6.04 | 6.33 | – | – | –
28 | CC(C)=CCc1cc(C(=O)Nc2cc3ccc(OCC4CCCN(C)C4)c(C)c3oc2=O)ccc1O (stereo not given) | 5.58 | 5.89 | – | – | –
29 | CC(C)=CCc1cc(C(=O)Nc2cc3ccc(OCCCN4CCN(C)CC4)c(C)c3oc2=O)ccc1O | 5.92 | 6.00 | – | – | –
30 | CC(C)=CCc1cc(C(=O)Nc2cc3ccc(OCCCNCC(=O)O)c(C)c3oc2=O)ccc1O | 4.74 | 5.12 | – | – | –
31 | CC(=O)Oc1ccc(C(=O)Nc2cc3ccc(OCC4CCCNC4)c(C)c3oc2=O)cc1CC=C(C)C (stereo not given) | 6.09 | 6.21 | – | – | –
32 | CC(C)=CCc1cc(C(=O)Nc2cc3ccc(OCCCN[C@H](C)c4ccccc4)c(C)c3oc2=O)ccc1O | 5.84 | 6.00 | – | – | –
33 | CCCNCCCOc1ccc2cc(NC(=O)c3ccc(O)c(CC=C(C)C)c3)c(=O)oc2c1C | 6.01 | 6.00 | – | – | –
34 | CC(C)=CCc1cc(C(=O)Nc2cc3ccc(OCCCN(C)C4CCCCC4)c(C)c3oc2=O)ccc1O | 5.97 | 6.01 | – | – | –
35 | CC(C)=CCc1cc(C(=O)Nc2cc3ccc(OCCCN4CCOCC4)c(C)c3oc2=O)ccc1O | < 4.30 | < 4.30 | – | – | –
36 | CC(C)=CCc1cc(C(=O)Nc2cc3ccc(OCCCNC(C)(C)c4ccccc4)c(C)c3oc2=O)ccc1O | 5.97 | 6.02 | – | – | –
37 | CC(C)=CCc1cc(C(=O)Nc2cc3ccc(OCCCNCC(N)=O)c(C)c3oc2=O)ccc1O | 5.84 | 5.64 | – | – | –
38 | CC(C)=CCc1cc(C(=O)Nc2cc3ccc(OCCCN(C)c4ccccc4)c(C)c3oc2=O)ccc1O | < 4.30 | < 4.30 | – | – | –
39 | CC(=O)Oc1ccc(C(=O)Nc2cc3ccc(OCC4CCN(C)C4)c(C)c3oc2=O)cc1CC=C(C)C (stereo not given) | 5.73 | 6.06 | – | – | –
